Measured values: ChEMBL document CHEMBL4196152, “Controlling Ca2+ Permeable α-Amino-3-hydroxy-5-methyl-4-isoxazolepropionic Acid (AMPA) Receptors with Photochromic Ion Channel Blockers” (J Med Chem, 2018)

What was measured:
Format in all cases: cell-based
[1] = biological target: Glutamate receptor 1 (Rattus norvegicus) (UniProt P19490); experiment: Inhibition of rat GluA1 flip isoform expressed in Xenopus laevis oocytes assessed as inhibition of L-Glu-evoked currents at 100 nM under dark condition at -80 mV membrane potential by two electrode voltage-clamp assay
Sequence of Glutamate receptor 1 (Rattus norvegicus) (P19490 whole entry, canonical isoform): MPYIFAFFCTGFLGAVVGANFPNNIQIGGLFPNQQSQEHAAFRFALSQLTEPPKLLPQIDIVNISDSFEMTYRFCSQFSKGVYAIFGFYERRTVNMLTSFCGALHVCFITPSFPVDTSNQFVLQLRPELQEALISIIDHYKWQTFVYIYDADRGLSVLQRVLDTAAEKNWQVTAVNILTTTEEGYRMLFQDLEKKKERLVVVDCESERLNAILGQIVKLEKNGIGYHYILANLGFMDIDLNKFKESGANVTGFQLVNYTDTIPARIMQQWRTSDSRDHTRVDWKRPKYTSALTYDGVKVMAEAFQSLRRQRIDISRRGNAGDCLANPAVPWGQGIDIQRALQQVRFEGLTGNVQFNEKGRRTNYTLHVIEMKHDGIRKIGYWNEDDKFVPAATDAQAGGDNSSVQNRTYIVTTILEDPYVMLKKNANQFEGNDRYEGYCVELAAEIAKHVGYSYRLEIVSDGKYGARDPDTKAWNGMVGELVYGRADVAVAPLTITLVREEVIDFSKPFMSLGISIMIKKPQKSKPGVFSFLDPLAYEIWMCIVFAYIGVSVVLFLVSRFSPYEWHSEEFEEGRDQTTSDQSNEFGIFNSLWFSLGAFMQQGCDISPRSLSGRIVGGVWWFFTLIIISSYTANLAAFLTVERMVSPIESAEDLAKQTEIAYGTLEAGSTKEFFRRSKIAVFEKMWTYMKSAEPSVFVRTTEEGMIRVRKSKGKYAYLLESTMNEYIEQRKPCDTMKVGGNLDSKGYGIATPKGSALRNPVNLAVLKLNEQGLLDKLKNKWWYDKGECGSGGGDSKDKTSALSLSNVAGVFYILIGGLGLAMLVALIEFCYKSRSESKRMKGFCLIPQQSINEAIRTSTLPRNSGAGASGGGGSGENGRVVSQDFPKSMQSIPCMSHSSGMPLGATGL
Outline: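 TEVC on stage V–VI Xenopus laevis oocytes injected with GluA1 cRNA (13–46 nL) and recorded 1–3 days later at −80 mV and 23 °C. Bath solution (mM): 115 NaCl, 2 KCl, 5 HEPES, 1.8 BaCl₂, pH 7.6. Antagonist was co-applied with 300 µM L-glutamate in a dark room. Current was normalized to agonist alone; mean ± SEM, n = 3–16 oocytes.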

[2] = biological target: T1, Glutamate NMDA receptor; Grin1/Grin2a (Rattus norvegicus, UniProt P35439+Q00959); experiment: Inhibition of rat GluN1a/GluN2A expressed in Xenopus laevis oocytes assessed as inhibition of L-Glu and Gly-evoked currents under dark condition at -80 mV membrane potential by two electrode voltage-clamp assay
Outline: (§1)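 Oocytes injected with a 1:10 GluN1:GluN2A cRNA ratio and clamped at −80 mV by TEVC, 23 °C. Bath: 115 NaCl, 2 KCl, 5 HEPES, 1.8 BaCl2 (mM), pH 7.6. Antagonist co-applied with 100 µM L-Glu plus 100 µM glycine; response normalized to agonist alone. Dark runs done in a dark room. IC50 fitted with a Hill equation to pooled data from 3–10 oocytes.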

[3] = biological target: T1, Glutamate NMDA receptor; Grin1/Grin2a; experiment: Inhibition of rat GluN1a/GluN2A expressed in Xenopus laevis oocytes assessed as inhibition of L-Glu and Gly-evoked currents under illumination with blue light at 470 nanometer condition at -80 mV membrane potential by two electrode voltage-clamp assay; outline: as §1
Glutamate receptor 1 [4] = biological target: T2, Glutamate receptor 1 (Rattus norvegicus, UniProt P19490); experiment: Inhibition of rat GluA1 flip isoform expressed in Xenopus laevis oocytes assessed as inhibition of L-Glu-evoked currents under dark condition at -80 mV membrane potential by two electrode voltage-clamp assay
T2 sequence (P19490 whole entry, canonical isoform): as above
Outline: (§2)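 TEVC at −80 mV, 23 °C, on oocytes 1–3 days after cRNA injection. Bath: 115 NaCl, 2 KCl, 5 HEPES, 1.8 BaCl2 (mM), pH 7.6. Antagonist co-applied with 300 µM L-Glu; current normalized to agonist alone. Dark runs done in a dark room. IC50 from pooled data of 3–10 oocytes, fitted with a Hill equation. Single-concentration screens used 100 nM and 10 nM.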

[5] = biological target: T3, Glutamate NMDA receptor; Grin1/Grin2a (Rattus norvegicus) (UniProt P35439+Q00959); experiment: Inhibition of rat GluN1a/GluN2A expressed in Xenopus laevis oocytes assessed as inhibition of L-Glu and Gly-evoked currents at 100 nM under illumination with blue light at 470 nanometer condition at -80 mV membrane potential by two electrode voltage-clamp assay; outline: as §1
[6] = biological target: Glutamate receptor 1 (Rattus norvegicus) (UniProt P19490); experiment: Inhibition of rat GluA1 flip isoform expressed in Xenopus laevis oocytes assessed as inhibition of L-Glu-evoked currents at 100 nM under illumination with blue light at 470 nanometer at -80 mV membrane potential by two electrode voltage-clamp assay; outline: as §2
[7] = biological target: T3, Glutamate NMDA receptor; Grin1/Grin2a (Rattus norvegicus); experiment: Inhibition of rat GluN1a/GluN2A expressed in Xenopus laevis oocytes assessed as inhibition of L-Glu and Gly-evoked currents at 100 nM under dark condition at -80 mV membrane potential by two electrode voltage-clamp assay
Outline: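 Xenopus laevis oocytes (stage V–VI) were injected with GluN1 and GluN2A cRNA at a 1:10 ratio. Two-electrode voltage clamp was done 1–3 days post-injection at −80 mV and 23 °C in 115 NaCl/2 KCl/5 HEPES/1.8 BaCl₂ (mM), pH 7.6. Antagonist was co-applied with 100 µM L-glutamate plus 100 µM glycine in a dark room. Current was normalized to agonist-only; mean ± SEM, n = 3–16.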

Glutamate receptor 1 [8] = biological target: T2, Glutamate receptor 1; experiment: Inhibition of rat GluA1 flip isoform expressed in Xenopus laevis oocytes assessed as inhibition of L-Glu-evoked currents under illumination with blue light at 470 nanometer at -80 mV membrane potential by two electrode voltage-clamp assay; outline: as §2
[9] = biological target: T3, Glutamate NMDA receptor; Grin1/Grin2a (Rattus norvegicus); experiment: Ratio of IC50 for inhibition of rat GluN1a/GluN2A expressed in Xenopus laevis oocytes under illumination with blue light at 470 nanometer condition to IC50 for inhibition of rat GluN1a/GluN2A expressed in Xenopus laevis oocytes under dark condition; outline: as §1

Structure (SMILES)	inhibition [1] [%]	further results
CN(C)c1ccc(/N=N/c2ccc(C(=O)NCCCCCCCCCNCCCNC(=O)[C@@H](N)CCCNC(=N)N)cc2)cc1	20 to 50	–
CCN(CC)c1ccc(/N=N/c2ccc(C(=O)NCCCCCCCCCNCCCNC(=O)[C@@H](N)CCCNC(=N)N)cc2)cc1	20 to 50	–
CCN(CC)c1ccc(/N=N/c2cccc(C(=O)NCCCCCCCCCNCCCNC(=O)[C@@H](N)CCCNC(=N)N)c2)cc1	20 to 50	–
CCN(CC)c1ccc(/N=N/c2ccc(C(=O)N[C@@H](CC(N)=O)C(=O)NCCCCCCCCNCCCCNC(=O)[C@@H](N)CCCNC(=N)N)cc2)cc1	60	IC50 [2]: 1.1 µM; IC50 [3]: 1.2 µM; IC50 (Glutamate receptor 1 [4]): 0.008 µM; inhibition [5]: < 5%; inhibition [6]: 20%; inhibition [7]: < 5%; IC50 (Glutamate receptor 1 [8]): 0.061 µM; Ratio IC50 [9]: 8
N=C(N)NCCC[C@H](N)C(=O)NCCCCCCCCNCCCCNC(=O)[C@H](CC(N)=O)NC(=O)c1cccc(/N=N/c2ccccc2)c1	–	inhibition [7]: 70 to 80%
N=C(N)NCCC[C@H](N)C(=O)NCCCCCCCCNCCCCNC(=O)[C@H](CC(N)=O)NC(=O)c1ccc(/N=N/c2ccccc2)cc1	–	inhibition [7]: 70 to 80%
CCN(CC)c1ccc(/N=N/c2ccc(C(=O)N[C@@H](CC(N)=O)C(=O)NCCCCCCCCCNCCCNC(=O)[C@@H](N)CCCNC(=N)N)cc2)cc1	20 to 50	–
N=C(N)NCCC[C@H](N)C(=O)NCCCNCCCCCCCCCNC(=O)c1cccc(/N=N/c2ccccc2)c1	–	inhibition [7]: 70 to 80%

Continued, in another order:

inhibition [1] [%]	Structure (SMILES)	further results
> 70	CN(C)c1ccc(/N=N/c2cccc(C(=O)N[C@@H](CC(N)=O)C(=O)NCCCCNCCCCCCCCNC(=O)[C@@H](N)CCCNC(=N)N)c2)cc1	–
> 70	CCN(CC)c1ccc(/N=N/c2cccc(C(=O)N[C@@H](CC(N)=O)C(=O)NCCCCNCCCCCCCCNC(=O)[C@@H](N)CCCNC(=N)N)c2)cc1	–
20 to 50	CN(C)c1ccc(/N=N/c2cccc(C(=O)NCCCCCCCCCNCCCNC(=O)[C@@H](N)CCCNC(=N)N)c2)cc1	–
20 to 50	CCN(CC)c1ccc(/N=N/c2cccc(C(=O)N[C@@H](CC(N)=O)C(=O)NCCCCCCCCCNCCCNC(=O)[C@@H](N)CCCNC(=N)N)c2)cc1	–
> 70	CN(C)c1ccc(/N=N/c2ccc(C(=O)N[C@@H](CC(N)=O)C(=O)NCCCCNCCCCCCCCNC(=O)[C@@H](N)CCCNC(=N)N)cc2)cc1	–
20 to 50	CN(C)c1ccc(/N=N/c2cccc(C(=O)N[C@@H](CC(N)=O)C(=O)NCCCCCCCCCNCCCNC(=O)[C@@H](N)CCCNC(=N)N)c2)cc1	–
20 to 50	CN(C)c1ccc(/N=N/c2ccc(C(=O)N[C@@H](CC(N)=O)C(=O)NCCCCCCCCCNCCCNC(=O)[C@@H](N)CCCNC(=N)N)cc2)cc1	–
